{"data": "Assay results collected from several papers", "target": "Myosin light chain kinase family member 4 (MYLK4, Homo sapiens, UniProt Q86YV6)", "One construct used (Q86YV6 1-388)": "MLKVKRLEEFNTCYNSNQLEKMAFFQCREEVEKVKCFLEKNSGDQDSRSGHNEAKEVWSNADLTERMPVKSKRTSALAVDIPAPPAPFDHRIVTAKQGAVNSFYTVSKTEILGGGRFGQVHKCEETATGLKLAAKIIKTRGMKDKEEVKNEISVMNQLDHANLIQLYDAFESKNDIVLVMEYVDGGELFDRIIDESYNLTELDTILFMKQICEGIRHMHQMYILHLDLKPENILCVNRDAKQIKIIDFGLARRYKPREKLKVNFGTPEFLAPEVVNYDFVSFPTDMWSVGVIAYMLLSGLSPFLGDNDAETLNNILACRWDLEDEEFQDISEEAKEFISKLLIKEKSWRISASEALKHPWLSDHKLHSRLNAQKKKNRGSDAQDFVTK", "note": "Protocols differ between the studies behind these lines."}
{"Structure (SMILES)": "COc1cccc(CNC(=O)c2nc3scc(COCc4ccc(C(=O)O)cc4)c3c(=O)[nH]2)c1", "read-out": "cell-free assay", "method": "competition with immobilised ligand", "tested at": "1 µM", "remaining binding": "100%"}
{"Structure (SMILES)": "COc1cnc(Nc2cccc(S(N)(=O)=O)c2)nc1N1CCN(c2ccccc2)C(=O)C1", "read-out": "binding", "method": "competition with immobilised ligand", "tested at": "1 µM", "remaining binding": "100%"}
{"Structure (SMILES)": "O=C(c1ccc(Nc2ncc(Cl)c(-c3cc4ccccc4s3)n2)cc1)N1CCC(N2CCCC2)CC1", "read-out": "binding", "method": "competition with immobilised ligand", "tested at": "1 µM", "remaining binding": "0.1%"}
{"Structure (SMILES)": "CNC(=O)Nc1ccc2c(c1)CC[C@@]21OC(=O)N(CC(=O)N(Cc2ccc(F)cc2)[C@@H](C)C(F)(F)F)C1=O", "read-out": "cell-free assay", "method": "competition with immobilised ligand", "tested at": "1 µM", "remaining binding": "70%"}
{"Structure (SMILES)": "Nc1ncc2c(n1)-c1c([nH]c3ccc(C#CC4CC4)cc13)CCCC2", "read-out": "binding", "method": "competition with immobilised ligand", "tested at": "1 µM", "remaining binding": "83%"}
{"Structure (SMILES)": "Cc1nc(Cc2cccc(C(F)(F)F)c2)sc1-c1ccc(C(N)=O)nc1", "read-out": "cell-free assay", "method": "competition with immobilised ligand", "tested at": "1 µM", "remaining binding": "91%"}
{"Structure (SMILES)": "CN(C)c1ncc(F)c(-c2cnn3ncccc23)n1", "read-out": "binding", "tested at": "1 µM", "remaining binding": "100%"}
{"Structure (SMILES)": "O=C(NCCCN1CCOCC1)c1ccc(Nc2ncc(Cl)c(-c3ccc(Cl)s3)n2)cc1", "read-out": "binding", "method": "competition with immobilised ligand", "tested at": "1 µM", "remaining binding": "0.05%"}
{"Structure (SMILES)": "CN(C)c1nccc(-c2cnn3ncccc23)n1", "read-out": "binding", "tested at": "1 µM", "remaining binding": "88%"}
{"Structure (SMILES)": "COc1cnc(Nc2cccc(S(N)(=O)=O)c2)nc1N1CCN(c2ccccc2)CC1", "read-out": "binding", "method": "competition with immobilised ligand", "tested at": "1 µM", "remaining binding": "100%"}
{"Structure (SMILES)": "O=C(NCC1CCOCC1)c1n[nH]cc1NC(=O)c1c(F)cccc1F", "read-out": "binding", "method": "competition with immobilised ligand", "tested at": "1 µM", "remaining binding": "100%"}
{"Structure (SMILES)": "O=C(c1ccc(Nc2ncc(Cl)c(-c3ccc(Cl)s3)n2)cc1)N1CCC(N2CCCC2)CC1", "read-out": "binding", "method": "competition with immobilised ligand", "tested at": "1 µM", "remaining binding": "0%"}
{"Structure (SMILES)": "CN(CCCC(F)(F)F)c1nccc(-c2cnn3ncccc23)n1", "read-out": "binding", "tested at": "1 µM", "remaining binding": "100%"}
{"Structure (SMILES)": "CCN1CCN(Cc2ccc(C(=O)Nc3ccc(C)c(Oc4ccc5c(c4)CC(=O)N5)c3)cc2C(F)(F)F)CC1", "read-out": "binding", "method": "competition with immobilised ligand", "tested at": "1 µM", "remaining binding": "84%"}
{"Structure (SMILES)": "Nc1cnc(N2CCc3cc(S(=O)(=O)Nc4c(F)cc(Cl)cc4F)cc(N4CCCC4=O)c32)nc1", "read-out": "cell-free assay", "method": "competition with immobilised ligand", "tested at": "1 µM", "remaining binding": "100%"}
{"Structure (SMILES)": "COc1ccnn2ncc(-c3ccnc(N(C)C)n3)c12", "read-out": "binding", "tested at": "1 µM", "remaining binding": "100%"}
{"Structure (SMILES)": "CCC(=O)N[C@@H]1CC[C@H](C(=O)N(C)c2ccc(-c3nc4ccccc4o3)cc2)C1", "read-out": "cell-free assay", "method": "competition with immobilised ligand", "tested at": "1 µM", "remaining binding": "100%"}
{"Structure (SMILES)": "C[C@@H](c1ccc(-n2cnc3c(N)ncnc32)cc1)N1CCc2nn(C)c(Cc3ccccc3)c2C1=O", "read-out": "binding", "method": "competition with immobilised ligand", "tested at": "0.1 µM", "remaining binding": "100%"}
{"Structure (SMILES)": "N[C@@H]1CCN(c2nccc(-c3cnn4ncccc34)n2)C1", "read-out": "binding", "tested at": "1 µM", "remaining binding": "100%"}
